Bioassay records: PubChem BioAssay, PCMD
Only some compounds are listed: those with a hit (about 1.1% of all), similar ones and a draw of the others.
eIF2B yeast act = modulators of yeast eIF2B activity. S. cerevisiae eIF2B-epsilon R284H, GCN4-lacZ luminescence. inhibition, % at 25 µM (by protocol). 27,000 compounds, 0.91% hits. AID 688;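 active = mutant luminescence inhibited past about 50% while wild type luminescence and mutant growth stay under set limits, limit read from the data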
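Material – yeast eIF2B-epsilon R284H mutant carrying GCN4–beta-galactosidase fusion · Medium – YPD yeast growth medium · Compound – one concentration, 25 µM, 0.25% DMSO · Times – 16 h at 30 °C exposure · Signal – Beta-Glo luminescence plus absorbance at 595 nm · Read-out – % inhibition of reporter signal and growth versus controls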
Yeast tox = Inhibitors of S. cerevisiae growth, toxicity. S. cerevisiae wild-type growth, A595 turbidity, 16 h. growth inhibition, % at 25 µM (by protocol). 30,000 compounds, 0.3% hits. AID 685;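 active = mutant and wild-type yeast strains alike exhibit over 30% growth inhibition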
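Incubation: 16 h growth with compound, 30 °C; Material: S. cerevisiae wild-type or eIF2Bepsilon-R284H mutant strain; Signal: turbidity measured as absorbance at 595 nm; Medium: YPD yeast growth medium; Measure: growth inhibition (%) versus cell controls and blanks; Doses: 25 µM single dose.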
A number is an active result; – = inactive; · = no result shown.

SMILES	eIF2B yeast act	Yeast tox
CCS(=O)(=O)N1CCC(C(=O)NCc2ccc(F)cc2Cl)CC1	–	–
CCC(=O)N1CCc2cc(S(=O)(=O)NC(C(=O)NCc3ccccc3)C(C)C)ccc21 (stereo unspecified)	55.1	–
Cc1cc2c(c(=O)n1CCCn1ccnc1)C(c1ccco1)C(C#N)=C(N)O2 (stereo unspecified)	–	–
Cc1c(O)c(CN2CCCC2)cc2c1oc(=O)c1ccccc12	58.1	–
c1ccc(SCCc2ccncc2)cc1	·	–
CCC(Sc1nc2sc(C(=O)OC)c(C)c2c(=O)n1N)C(=O)NCC1CCCO1 (stereo unspecified)	50.3	–
CSc1nnc(-c2sc3cc(C(F)(F)F)cnc3c2-c2ccccn2)n1C	–	–
CCOC(=O)Cn1c2ccc(OC)cc2c2nc3ccccc3nc21	–	–
COc1ccc(N/N=C(/N=Nc2nc(C)cc(=O)[nH]2)c2ccccc2)cc1	–	–
CCC(=O)N1CCc2cc(S(=O)(=O)NC(C(=O)NCc3ccc(F)cc3)C(C)C)ccc21 (stereo unspecified)	–	–
CCOc1ccccc1N(C(=O)CNC(=O)c1ccco1)C(C(=O)NC1CCCC1)c1cccnc1 (stereo unspecified)	–	–
CC(C)(CNC(=O)c1cccs1)CNC(=O)c1cccs1	–	–
COc1cc(NC(=O)c2ccccc2)c(OC)cc1Cl	–	–
c1ccc(N(c2ccccc2)c2nc(N3CCCC3)nc(-n3ccnc3)n2)cc1	–	–
Oc1c(CN2CCOCC2)cc(-c2ccccc2)cc1CN1CCOCC1	–	–
CC(=O)/C=C(\C)Nc1ccc(-c2cnc(-c3ccccc3)o2)cc1	70.4	–
Cc1ccc(-c2nc(=S)c3c(n2CCN2CCOCC2)CC(C)(C)OC3)cc1	·	–
Cc1ccc(-n2nc(C)c3c2OC(N)=C(C#N)C3c2ccccc2F)cc1 (stereo unspecified)	–	–
O=C(NCC1CCCO1)c1ccc(S(=O)(=O)N2CCCCC2)cc1 (stereo unspecified)	–	·
O=S(=O)(c1ccc(S(=O)(=O)N2CCN(Cc3ccccc3)CC2)cc1)N1CCOCC1	–	–
CCCCCC(=O)Nc1ccc(N2CCN(C(=O)CCC)CC2)cc1	–	–
Cc1ccc(-c2nnn(CCC(=O)Nc3ccc4c(c3)OCO4)n2)cc1	–	–
Cc1ccc2nc(-c3cccnc3)oc2c1	53.1	–
CCOC(=O)C1=C(c2ccccc2)N(C)C(=O)NC1c1ccc(O)c(OC)c1 (stereo unspecified)	50.2	–
Cn1c(=O)n(CC(=O)Nc2ccc(F)cc2)c2ccccc21	–	–
SMILES	eIF2B yeast act	Yeast tox
Cc1cc2c(c(=O)n1CC1CCCO1)C(c1ccco1)C(C#N)=C(N)O2 (stereo unspecified)	64.4	–
CCOC(=O)C(C)CC(C)C(=O)N1CCOCCOCCN(C(=O)C(C)CC(C)C(=O)OCC)CCOCC1 (stereo unspecified)	–	–
CCOC(=O)C1=C(c2ccccc2)N=C2SCC(=O)N2C1c1ccc(OC)c(OC)c1 (stereo unspecified)	–	–
Nc1cc(=O)[nH]c(SCC(=O)N2CCCc3ccccc32)n1	–	–
O=C(Nc1nc(-c2ccc(S(=O)(=O)N3CCCC3)cc2)cs1)c1cccs1	–	·
O=C(Nc1nc(-c2ccc(S(=O)(=O)N3CCCCCC3)cc2)cs1)c1cccs1	60.2	–
CCOC(=O)N1CCN(C(=O)COc2cc(=O)n(CC)c3ccccc23)CC1	67.8	–
Cc1cc(C)c(NC2=CC(=O)CC(C)(C)C2)c(C#N)c1	·	–
Cc1cc(C)nc(N(C#N)CCOc2ccccc2)n1	–	–
Cc1cc(=O)[nH]c(N=N/C(=N/Nc2ccc(O)cc2)c2ccccc2)n1	50.3	–
Cn1c(=O)[nH]c(=O)c2c1nc(Br)n2Cc1ccccc1Cl	–	–
O=C(CN(C(=O)CCC(=O)Nc1ccccn1)c1ccc2c(c1)OCCO2)NCCc1ccccc1	–	–
CCCCC(=O)Nc1ccc(N2CCN(S(C)(=O)=O)CC2)cc1	61.9	–
CCn1c(=O)cc(OCC(=O)N(C)C2CCCCC2)c2ccccc21	–	–
Cc1ccc(CN2C3=NC(=O)CN3c3ccccc32)cc1	–	–
CCOC(=O)N1CCN(c2nc(N(c3ccccc3)c3ccccc3)nc(-n3ccnc3)n2)CC1	–	47.9
Cc1cc(C)c(C(N)=O)c(Nc2cccc3ccccc23)n1	·	–
